Reference: ChEMBL document CHEMBL1142700, “Nonpolar and short side chain groups at C-11beta of estradiol result in antiestrogens” (J Med Chem, 2005)
pKi: −log10 of the molar value.

Experiments:
[1] = target: T1, Estrogen receptor (Homo sapiens) (UniProt P03372); assay: Inhibition of [3H]E2 binding to human Estrogen receptor-alpha ligand binding domain (LBD) expressed in Escherichia coli lysates
T1 sequence (whole entry): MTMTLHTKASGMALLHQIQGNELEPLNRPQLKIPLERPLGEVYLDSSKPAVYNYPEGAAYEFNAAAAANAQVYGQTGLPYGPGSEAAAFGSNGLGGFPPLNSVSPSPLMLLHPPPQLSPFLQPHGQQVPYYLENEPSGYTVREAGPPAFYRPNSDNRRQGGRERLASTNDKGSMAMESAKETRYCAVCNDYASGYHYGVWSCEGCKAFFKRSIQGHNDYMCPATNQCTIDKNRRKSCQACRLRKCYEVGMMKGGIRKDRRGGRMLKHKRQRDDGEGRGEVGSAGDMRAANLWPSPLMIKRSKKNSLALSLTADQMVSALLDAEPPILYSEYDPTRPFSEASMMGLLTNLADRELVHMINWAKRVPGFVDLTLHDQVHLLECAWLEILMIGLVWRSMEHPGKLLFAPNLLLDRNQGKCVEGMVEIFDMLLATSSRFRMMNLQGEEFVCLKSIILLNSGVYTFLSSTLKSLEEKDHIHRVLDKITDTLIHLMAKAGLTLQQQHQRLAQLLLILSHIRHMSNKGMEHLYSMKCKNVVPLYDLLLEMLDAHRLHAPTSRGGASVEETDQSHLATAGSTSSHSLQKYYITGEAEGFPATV
Outline: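 Human ERα LBD (M250-V595) expressed in E. coli lysates, competed against [3H]E2 overnight at room temperature. Bound separated by dextran-coated charcoal. RBA = EC50 of E2 / EC50 of analogue × 100, from at least three experiments in duplicate.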

Ishikawa [2] = assay: Inhibitory constant against stimulation of alkaline phosphatase activity in Ishikawa cells; format: functional, cell-based, Homo sapiens
[3] = target: Estrogen receptor (Rattus norvegicus) (UniProt P06211+Q62986); assay: Relative binding affinity for estrogen receptor of rat uterine cytosol; format: protein assay
Outline: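 Cytosol from uteri of Sprague-Dawley rats taken 24 h after castration, homogenized in TEGDMo buffer (pH 7.4), spun at 105 000g. Incubated on ice overnight with 1 nM [3H]E2 and competitor at 10^-12 to 10^-6 M. Dextran-coated charcoal separation, counting. RBA = EC50 E2 / EC50 analogue × 100, at least three duplicate experiments.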

[4] = target: Estrogen receptor beta (Homo sapiens) (UniProt Q92731); assay: Inhibition of [3H]E2 binding to human Estrogen receptor-beta ligand binding domain (LBD) expressed in Escherichia coli lysates
Outline: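 Human ERβ LBD (M214-Q530) in E. coli lysates; overnight room-temperature competition with [3H]E2, charcoal separation of bound from free. RBA relative to E2 from EC50 ratio × 100, at least three duplicate experiments.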

Ishikawa [5] = assay: Inhibitory constant against stimulation of alkaline phosphatase activity in Ishikawa cells; ag./ant. is mixed agonist/antagonist; format: functional, cell-based, Homo sapiens
Ishikawa [6] = assay: Inhibitory constant against stimulation of alkaline phosphatase activity in Ishikawa cells; weak mixed agonist/antagonist; format: functional, cell-based, Homo sapiens
Ishikawa [7] = assay: Inhibitory constant against stimulation of alkaline phosphatase activity in Ishikawa cells; na is not active; format: functional, cell-based, Homo sapiens
Ishikawa [8] = assay: Inhibitory constant against stimulation of alkaline phosphatase activity in Ishikawa cells; not active; format: functional, cell-based, Homo sapiens
Ishikawa [9] = assay: Estrogenic potency measured as stimulation of alkaline phosphatase activity relative to E2 in human endometrialadenocarcinoma cells (Ishikawa); format: functional
Outline: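 Ishikawa human endometrial adenocarcinoma cells grown in phenol red-free medium with charcoal-stripped bovine serum and steroid over at least 6 orders of magnitude for 3 days. Cells washed, freeze-thawed, then given 5 mM p-nitrophenyl phosphate at pH 9.8, with kinetic reading of p-nitrophenol at 405 nm. At least three experiments in duplicate; EC50 by curve fitting.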

Ishikawa [10] = assay: Inhibitory constant against stimulation of alkaline phosphatase activity in Ishikawa cells; (agonist); format: functional, cell-based, Homo sapiens
Ishikawa [11] = assay: Inhibitory constant of the compound against stimulationofalkaline phosphatase activity inIshikawa cells; weak mixed agonist/antagonist; format: functional, cell-based, Homo sapiens
Ishikawa [12] = assay: Inhibitory constant against stimulation of alkaline phosphatase activity in Ishikawa cells; mixed agonist/antagonist moderate activity; format: functional, cell-based, Homo sapiens
Ishikawa [13] = assay: Relative stimulatory activity in Ishikawa cells with respect to E2; format: functional, Homo sapiens
Outline: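 Ishikawa alkaline phosphatase induction: phenol red-free medium, charcoal-stripped bovine serum, 3-day exposure to steroid across at least 6 log units. Read kinetically at 405 nm with 5 mM p-nitrophenyl phosphate, pH 9.8. RSA = (1/EC50 analogue) / (1/EC50 E2) × 100, fitted in at least three duplicate experiments.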

Estrogen receptor beta (Homo sapiens), sequence (Q92731 whole entry, the tested form may be a part): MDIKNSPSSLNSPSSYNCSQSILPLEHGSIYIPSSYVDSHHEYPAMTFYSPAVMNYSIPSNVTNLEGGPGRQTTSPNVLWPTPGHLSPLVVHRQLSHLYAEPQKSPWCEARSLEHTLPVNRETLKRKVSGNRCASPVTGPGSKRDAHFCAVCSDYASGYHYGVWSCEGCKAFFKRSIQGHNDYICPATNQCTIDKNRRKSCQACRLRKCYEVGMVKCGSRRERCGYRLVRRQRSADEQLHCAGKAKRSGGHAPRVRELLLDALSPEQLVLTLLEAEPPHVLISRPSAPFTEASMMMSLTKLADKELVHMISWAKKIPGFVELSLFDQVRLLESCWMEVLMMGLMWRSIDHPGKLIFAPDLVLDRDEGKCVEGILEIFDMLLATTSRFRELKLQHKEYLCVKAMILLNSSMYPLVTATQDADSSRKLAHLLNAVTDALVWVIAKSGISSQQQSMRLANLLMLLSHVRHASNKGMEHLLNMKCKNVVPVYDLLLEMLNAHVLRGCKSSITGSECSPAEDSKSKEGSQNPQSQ

CCCOC[C@H]1C[C@]2(C)[C@@H](O)CC[C@H]2[C@@H]2CCc3cc(O)ccc3[C@@H]12
RBA [1]: 146% | pKi (Ishikawa [2]): 9.52 | RBA [3]: 43% | RBA [4]: 125%

CCCOCC[C@H]1C[C@]2(C)[C@@H](O)CC[C@H]2C2CCc3cc(O)ccc3[C@H]21 (single isomer, unassigned)
RBA [1]: 54% | pKi (Ishikawa [2]): 9.52 | RBA [3]: 65% | RBA [4]: 88%

COCCC[C@H]1C[C@]2(C)[C@@H](O)CC[C@H]2[C@@H]2CCc3cc(O)ccc3[C@@H]12
RBA [1]: 159% | pKi (Ishikawa [2]): 9.52 | RBA [3]: 34% | RBA [4]: 111%

CCOC[C@H]1C[C@]2(C)[C@@H](O)CC[C@H]2[C@@H]2CCc3cc(O)ccc3[C@@H]12
RBA [1]: 70% | Ki (Ishikawa [5]): Partial agonist | RBA [3]: 28% | RBA [4]: 73%

CCNC(=O)CC[C@H]1C[C@]2(C)[C@@H](O)CC[C@H]2[C@@H]2CCc3cc(O)ccc3[C@@H]12
Ki (Ishikawa [6]): Partial agonist | RBA [3]: 3.7%

CCCOC(=O)C[C@H]1C[C@]2(C)[C@@H](O)CC[C@H]2C2CCc3cc(O)ccc3[C@H]21 (single isomer, unassigned)
pKi (Ishikawa [2]): 9.00 | RBA [3]: 38%

CCCCO[C@H]1C[C@]2(C)[C@@H](O)CC[C@H]2[C@@H]2CCc3cc(O)ccc3[C@H]21
RBA [1]: 7.5% | RBA [3]: 2.1% | Ki (Ishikawa [7]): Not Active | RBA [4]: 21%

CC(C)OCC[C@H]1C[C@]2(C)[C@@H](O)CC[C@H]2C2CCc3cc(O)ccc3[C@H]21 (single isomer, unassigned)
RBA [1]: 45% | pKi (Ishikawa [2]): 9.40 | RBA [3]: 15% | RBA [4]: 32%

CC(C)(C)OCCC[C@H]1C[C@]2(C)[C@@H](O)CC[C@H]2[C@@H]2CCc3cc(O)ccc3[C@@H]12
RBA [1]: 128% | pKi (Ishikawa [2]): 10.05 | RBA [3]: 81% | RBA [4]: 82%

CC(=O)CC[C@H]1C[C@]2(C)[C@@H](O)CC[C@H]2[C@@H]2CCc3cc(O)ccc3[C@@H]12
Ki (Ishikawa [8]): Not Active | RBA [3]: 1%

C[C@]12C[C@H](CCOCCF)[C@@H]3c4ccc(O)cc4CCC3[C@@H]1CC[C@@H]2O (single isomer, unassigned)
RBA [1]: 112% | pKi (Ishikawa [2]): 7.26 | RBA [3]: 16% | RBA [4]: 34%

COC[C@H]1C[C@]2(C)C(O)CC[C@H]2[C@@H]2CCc3cc(O)ccc3[C@@H]12 (some centres undefined)
RBA [1]: 114% | Relative stimulatory activity (Ishikawa [9]): 125% | RBA [3]: 20% | Ki (Ishikawa [10]): Agonist | RBA [4]: 240%

CC(C)OCCC[C@H]1C[C@]2(C)[C@@H](O)CC[C@H]2[C@@H]2CCc3cc(O)ccc3[C@@H]12
RBA [1]: 220% | pKi (Ishikawa [2]): 9.70 | RBA [3]: 114% | RBA [4]: 93%

CCOCC[C@H]1C[C@]2(C)[C@@H](O)CC[C@H]2C2CCc3cc(O)ccc3[C@H]21 (single isomer, unassigned)
RBA [1]: 49% | pKi (Ishikawa [2]): 9.52 | RBA [3]: 31% | RBA [4]: 40%

CCOC(=S)C[C@H]1C[C@]2(C)[C@@H](O)CC[C@H]2C2CCc3cc(O)ccc3[C@H]21 (single isomer, unassigned)
pKi (Ishikawa [2]): 8.57 | RBA [3]: 10%

CC(C)OC(=O)C[C@H]1C[C@]2(C)[C@@H](O)CC[C@H]2C2CCc3cc(O)ccc3[C@H]21 (single isomer, unassigned)
pKi (Ishikawa [2]): 8.68 | RBA [3]: 17%

CCCCOC[C@H]1C[C@]2(C)[C@@H](O)CC[C@H]2[C@@H]2CCc3cc(O)ccc3[C@@H]12
RBA [1]: 102% | pKi (Ishikawa [2]): 10.00 | RBA [3]: 44% | RBA [4]: 268%

CCNC(=O)C[C@H]1C[C@]2(C)[C@@H](O)CC[C@H]2C2CCc3cc(O)ccc3[C@H]21 (single isomer, unassigned)
Ki (Ishikawa [11]): Partial agonist | RBA [3]: 0.1%

COCC[C@H]1C[C@]2(C)[C@@H](O)CC[C@H]2C2CCc3cc(O)ccc3[C@H]21 (single isomer, unassigned)
Ki (Ishikawa [12]): Partial agonist | RBA [1]: 67% | RBA [3]: 25% | RBA [4]: 90%

CCCC(=O)C[C@H]1C[C@]2(C)[C@@H](O)CC[C@H]2C2CCc3cc(O)ccc3[C@H]21 (single isomer, unassigned)
pKi (Ishikawa [2]): 8.51 | RBA [3]: 13%

CC(C)(C)OCC[C@H]1C[C@]2(C)[C@@H](O)CC[C@H]2C2CCc3cc(O)ccc3[C@H]21 (single isomer, unassigned)
RBA [1]: 5% | pKi (Ishikawa [2]): 7.70 | RBA [3]: 2.3% | RBA [4]: 2%

C[C@]12C[C@H](COCCF)[C@@H]3c4ccc(O)cc4CC[C@H]3[C@@H]1CC[C@@H]2O
RBA [1]: 27% | Ki (Ishikawa [6]): Partial agonist | RBA [3]: 10% | RBA [4]: 35%

CCC(=O)C[C@H]1C[C@]2(C)[C@@H](O)CC[C@H]2C2CCc3cc(O)ccc3[C@H]21 (single isomer, unassigned)
Ki (Ishikawa [6]): Partial agonist | RBA [3]: 18% | Stimulatory activity (Ishikawa [13]): 1.9%

CCOCCC[C@H]1C[C@]2(C)[C@@H](O)CC[C@H]2[C@@H]2CCc3cc(O)ccc3[C@@H]12
RBA [1]: 87% | pKi (Ishikawa [2]): 9.52 | RBA [3]: 48% | RBA [4]: 75%

C[C@]12C[C@H](CCCOCCF)[C@@H]3c4ccc(O)cc4CC[C@H]3[C@@H]1CC[C@@H]2O
RBA [1]: 96% | pKi (Ishikawa [2]): 8.96 | RBA [3]: 47% | RBA [4]: 140%

CCCC(=O)CC[C@H]1C[C@]2(C)[C@@H](O)CC[C@H]2[C@@H]2CCc3cc(O)ccc3[C@@H]12
pKi (Ishikawa [2]): 7.89 | RBA [3]: 7.7%

CCC(=O)CC[C@H]1C[C@]2(C)[C@@H](O)CC[C@H]2[C@@H]2CCc3cc(O)ccc3[C@@H]12
pKi (Ishikawa [2]): 7.80 | RBA [3]: 3.7%

CC(C)(C)COC(=O)C[C@H]1C[C@]2(C)[C@@H](O)CC[C@H]2C2CCc3cc(O)ccc3[C@H]21 (single isomer, unassigned)
pKi (Ishikawa [2]): 8.28 | RBA [3]: 10%

CNC(=O)CC[C@H]1C[C@]2(C)[C@@H](O)CC[C@H]2[C@@H]2CCc3cc(O)ccc3[C@@H]12
Ki (Ishikawa [6]): Partial agonist | RBA [3]: 0.6%
